# MT1-MMP act inh: blocks activation of human MT1-MMP | P50281 | HT1080 RFP-PRO-GFP cells, GFP/RFP ratio fluorescence, overnight; percent of plate control window, DMSO zero | GFP/RFP ratio change, % at 20 µM | 360,000 compounds, 0.061% hits | AID 651647;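 active = GFP/RFP ratio change of at least 30% with cell ATP level not reduced by more than half and red fluorescence within 50% of control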
#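 Assay system: RFP-PRO-GFP reporter HT1080 cells; read-out basis: GFP/RFP fluorescence ratio; benchmarks: DMSO wells and RFP-L50D-GFP cells; doses: 20 µM single dose, 1% DMSO; schedule: overnight cell settling, then overnight compound exposure, 37 °C, 5% CO2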
# GRIN3A LBD mod: NR3A (human) ligand-binding domain modulation | 340,000 compounds, 2.5% hits | Tm shift relative to glycine control, % at 25 µM | NR3A LBD differential scanning fluorimetry, Tm shift; 0% = protein alone, 100% = glycine-bound protein;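 active = melting temperature shift of at least 10% of the positive control shift, at one fixed dose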
# ADAM17 inh: ADAM17 inhibition, QFRET primary screen; P78536; recombinant ADAM17, EDANS/DABCYL FRET peptide cleavage; inhibition, % at 6.95 µM; 370,000 compounds, 0.83% hits; AID 720648;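 active = inhibition above the mean of compounds lying between control limits plus 3 SD, set per campaign, cut at about 8.5% in these data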
# ADAM10 inh: inhibitors of human ADAM10. O14672. recombinant ADAM10, EDANS/DABCYL FRET peptide cleavage, 3 h. inhibition, % at 7 µM. 370,000 compounds, 0.62% hits. AID 720582;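 active = inhibition above a per-campaign cutoff equal to the mean of compounds falling between control-based bounds plus 3 SD, cut at about 20% in these data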
# Target sequence (O14672 214-748 limits assumed): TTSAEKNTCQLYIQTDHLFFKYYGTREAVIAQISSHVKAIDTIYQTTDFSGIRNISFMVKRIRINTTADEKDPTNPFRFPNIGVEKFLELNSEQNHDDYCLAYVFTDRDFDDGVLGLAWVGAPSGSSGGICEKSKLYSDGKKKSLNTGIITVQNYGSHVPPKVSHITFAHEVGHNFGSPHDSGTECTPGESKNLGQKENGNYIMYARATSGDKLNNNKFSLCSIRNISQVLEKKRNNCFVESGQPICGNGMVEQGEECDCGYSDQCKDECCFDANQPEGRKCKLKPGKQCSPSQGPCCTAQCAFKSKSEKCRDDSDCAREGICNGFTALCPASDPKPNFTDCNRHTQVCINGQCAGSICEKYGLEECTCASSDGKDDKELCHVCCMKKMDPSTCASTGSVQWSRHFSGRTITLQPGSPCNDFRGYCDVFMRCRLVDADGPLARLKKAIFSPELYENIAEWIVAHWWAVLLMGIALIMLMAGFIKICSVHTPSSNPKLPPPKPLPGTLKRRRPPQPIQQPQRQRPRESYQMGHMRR
# MPTP inh: inhibitors of mitochondrial permeability transition pore. isolated mouse mitochondria, Ca2+ swelling absorbance, 30 min. inhibition, % at 10 µM. 360,000 compounds, 1.4% hits. AID 602449;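 active = inhibition of 50% or more, scaled per plate between neutral and stimulator controls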
# SKN-1 block: blocks SKN-1 activity in C. elegans; C. elegans VP596 Pgst-4::GFP/RFP ratio, acrylamide-induced, 24 h; inhibition, % at 21.8 µM; 360,000 compounds, 0.49% hits;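 active = interference check ratio from 0.5 to 1.5 plus GFP to RFP signal ratio inhibition reaching or exceeding a fixed threshold, cut at about 30% in these data, passing the limit was not always enough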
# A number is an active result; . = inactive; / = no result given. Hits are enriched below; roughly 4.7% of the tested compounds scored in any of these assays.
SMILES,MT1-MMP act inh,GRIN3A LBD mod,ADAM17 inh,ADAM10 inh,MPTP inh,SKN-1 block
O=C(Nc1ccc(F)cc1)Nc1ccc(Cl)cn1,.,.,.,.,.,.
Cc1ccc(-n2c(SCC(=O)Nc3cc(S(=O)(=O)N4CCOCC4)ccc3Cl)nc3ccccc3c2=O)cc1,.,10.2,.,.,.,.
COc1ccc(N(C(=O)CNC(=O)c2ccco2)C(C(=O)NC2CCCC2)c2cccnc2)cc1 (centres undefined),.,.,.,.,.,.
O=C(c1cc(-c2ccncc2)nc2c(Cl)cccc12)N1CCN(c2ccccc2F)CC1,.,/,.,.,.,.
COc1cc(C2C(C(=O)c3cccs3)=C(O)C(=O)N2CCN2CCOCC2)cc(OC)c1OC (centres undefined),.,.,.,.,.,.
CCN(C(=O)c1ccco1)c1nc(-c2ccc(OC)cc2)cs1,.,.,.,.,.,46
Cc1sc2nc3n(c(=O)c2c1C)CCCS3,.,18.5,.,.,.,.
O=C1N(Cc2cccc(Cl)c2)C[C@@H]2C[C@@H](c3ccsc3)N3CCC[C@@]123,.,.,.,.,.,.
O=S(=O)(c1ccc(SCCOc2ccc(F)cc2)nc1)N1CCCC1,.,14,.,.,.,.
Cc1nn(-c2ccccc2)c2c1C(c1ccc(O)c(O)c1)N1C(=N2)C(Nc2ccccc2)=Nc2ccccc21 (centres undefined),.,.,.,.,.,.
CN(C)c1ccc(NC(=O)CSc2nc3ccccc3c(=O)n2C2CCCCC2)cc1,.,.,11.9,.,.,.
FC(F)(F)C1=CC(c2ccc(Cl)cc2)=NCCN1,.,.,.,.,.,36
Cc1cc(C)cc(NC(=O)NCCCN2CCN(c3ccc(F)cc3)CC2)c1,/,/,.,.,/,/
CC1CCCN(c2ccc([N+](=O)[O-])s2)C1 (centres undefined),.,.,.,.,.,.
COc1ccccc1C(=O)NCCC(=O)Nc1ccc(S(=O)(=O)N2C(C)CCCC2C)cc1 (centres undefined),.,.,.,.,.,.
Cn1c(NCC(O)CO)nc2c1c(=O)n(Cc1ccc(Cl)c(Cl)c1)c(=O)n2C (centres undefined),.,16.9,.,.,.,.
CCN(c1cccc(C)c1)S(=O)(=O)c1cc2[nH]c(=O)c(=O)[nH]c2cc1C,.,/,.,.,.,.
O=C(CSc1nc(-c2ccc(F)cc2)nc2c1Cc1ccccc1O2)Nc1ccc(C(=O)O)cc1,.,33,.,.,.,.
Cc1ccc(NC(=O)CCN2C(=O)C3C4CCC(C4)C3C2=O)cc1Cl (centres undefined),.,18.4,.,.,.,.
O=C(NCc1ccc(F)cc1)c1ccc2c(=O)n3c(nc2c1)CCCCC3,.,.,.,.,.,.
Cc1ccc(-c2cc(C(=O)N/N=C/c3c[nH]c4ccccc34)[nH]n2)cc1,.,27.3,.,.,.,.
Nc1c(C(O)(C(F)(F)F)C(F)(F)F)ccc2ccccc12,.,.,.,.,.,.
COc1cccc(/C=C2\CCC(C3CCCC3)C2=O)c1OC (centres undefined),.,.,.,.,.,.
Cc1ccc(S(=O)(=O)NCCCCC(NC(=O)OC(C)(C)C)C(=O)O)cc1 (stereo not drawn) (tested in a mixture with another compound),.,.,.,.,.,35
CCOc1ccc2nc(NC(=O)CN3CCC(n4nnc5cc(C(F)(F)F)ccc54)CC3)sc2c1,.,.,.,.,.,39
SMILES,MT1-MMP act inh,GRIN3A LBD mod,ADAM17 inh,ADAM10 inh,MPTP inh,SKN-1 block
Cc1cccc(-c2noc(CNS(=O)(=O)c3ccccc3)n2)c1,.,.,.,.,.,.
O=S(=O)(c1ccc2[nH]c3c(c2c1)CCCC3)N1CCCCC1,.,.,.,.,.,.
Cc1ccc(OC(=O)c2cccc(S(=O)(=O)N(C)C)c2)c(-n2nc3ccccc3n2)c1,.,.,.,.,.,.
Cn1nnc2cc(C(=O)Nc3ccc4ccccc4c3)ccc21,.,21.0,.,.,.,.
Cn1nc([N+](=O)[O-])c(C(C#N)c2ccccn2)c(Cl)c1=O (centres undefined),.,.,.,.,.,.
O=C(N/N=C/c1cccc(Oc2ccccc2)c1)c1cccc(O)c1,.,.,.,.,.,.
Cc1ccc(Sc2ncccc2NC(=O)c2ccccc2Cl)cc1,.,14,.,.,.,.
Cc1nc(-c2ccc(NC(=O)c3ccc(Br)o3)cc2)cs1,.,20,.,.,.,.
O=C(NNC(=O)c1cc(-c2ccc(Cl)c(Cl)c2)nc2ccccc12)Nc1ccccc1,.,28.7,.,.,.,.
COc1ccc(NC(=O)Nc2ccccc2F)cc1,.,.,.,.,.,.
CC(C)C[C@H]1CN([C@@H](Cc2ccc(O)cc2)CN2CCC[C@@H]2CN2C(=O)C(=O)NC[C@@H]2Cc2ccccc2)C(=O)C(=O)N1CC1CCCCC1,.,.,.,.,.,.
CCOC(=O)c1ccc(NC(=O)COc2ccc(-n3cnnn3)cc2)cc1,.,30.9,.,.,.,.
